For experiment [1], the system named is CCRF-CEM. In words: Growth inhibition of dCK deficient CEM cells by MTT assay in presence of dipyridamole. As to conditions: Homo sapiens. (Formazan colour is commonly taken as a measure of viable cells.)
For experiment [2], the system named is A549. In words: Growth inhibition of A549 cells by SRB assay. The format is functional, cell-based. As to conditions: Homo sapiens. An outline of the steps:
(§1)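 Cells seeded at 5000/well and exposed to a range of drug concentrations for 72 h at 37 °C, 5% CO2, then read by SRB. A2780 and its dCK-deficient variant AG6000 were grown in DMEM; A549, H292 and H460 in RPMI; both media had 10% FCS and 20 mM HEPES. OD was read at 540 or 492 nm. Relative growth = (ODtreated − ODzero)/(ODcontrol − ODzero) × 100%, with ODzero taken at drug addition.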
(In SRB staining, fixed cells bind dye roughly in proportion to their protein.)

A short description of experiment [3]: Growth inhibition of AG6000 cells by SRB assay. As to conditions: Homo sapiens. The class given is functional, cell-based. An outline of the steps:
as §1

For experiment [4], the system named is NCI-H460. In words: Growth inhibition of H460 cells by SRB assay in presence of dipyridamole. The format is functional, cell-based. To be noted: Homo sapiens. The method, boiled down: (§2)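 SRB growth assay run with the nucleoside transport inhibitor dipyridamole at 1 µM final. Cells were seeded at 5000/well and exposed to a range of drug concentrations for 72 h at 37 °C, 5% CO2. Media: DMEM for A2780 and the dCK-deficient AG6000; RPMI for A549, H292 and H460; each with 10% FCS and 20 mM HEPES. Relative growth was calculated against ODzero and untreated controls.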

In experiment [5] the test system is CCRF-CEM. In words: Growth inhibition of dCK deficient CEM cells by MTT assay. As to conditions: Homo sapiens.
The test system of experiment [6] is SW1573. In words: Growth inhibition of SW1573 cells by SRB assay in presence of dipyridamole. The format is functional, cell-based. As to conditions: Homo sapiens. The method, boiled down:
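SW1573 cells cultured in DMEM, 10% FCS, 20 mM HEPES, 37 °C, 5% CO2. Plated at 5000 cells/well and given graded drug concentrations with the nucleoside transport inhibitor dipyridamole at 1 µM final, for 72 h. SRB read-out at OD 540 or 492 nm. Growth is expressed relative to time-zero and untreated wells.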

A short description of experiment [7]: Growth inhibition of AG6000 cells by SRB assay in presence of dipyridamole. The class given is functional, cell-based. To be noted: Homo sapiens. The method, boiled down:
as §2

For experiment [8], the system named is CCRF-CEM. In words: Growth inhibition of CEM cells by MTT assay. To be noted: Homo sapiens.
Experiment [9] is described as follows: Growth inhibition of H292 cells by SRB assay. To be noted: Homo sapiens, NCI-H292. The format is functional, cell-based. The method, boiled down: as §1
Experiment [10] can be described thus: Growth inhibition of H292 cells by SRB assay in presence of dipyridamole. The class given is functional, cell-based. To be noted: Homo sapiens, NCI-H292. An outline of the steps: as §2
Experiment [11] relates to A2780. In words: Growth inhibition of A2780 cells by SRB assay. The class given is functional, cell-based. To be noted: Homo sapiens. The method, boiled down: as §1
Experiment [12] deals with A549. In words: Growth inhibition of A549 cells by SRB assay in presence of dipyridamole. The class given is functional, cell-based. To be noted: Homo sapiens. An outline of the steps:
as §2

The test system of experiment [13] is CCRF-CEM. In words: Growth inhibition of CEM cells by MTT assay in presence of dipyridamole. As to conditions: Homo sapiens.
Experiment [14] relates to SW1573. In words: Growth inhibition of SW1573 cells by SRB assay. The format is functional, cell-based. To be noted: Homo sapiens. The method, boiled down:
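SW1573 NSCLC cells grown in DMEM with 10% FCS and 20 mM HEPES at 37 °C, 5% CO2. Seeded at 5000 cells/well and exposed to a range of drug concentrations for 72 h, then SRB assay. OD read at 540 or 492 nm. Relative growth = (ODtreated − ODzero)/(ODcontrol − ODzero) × 100%, with ODzero taken at drug addition.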

In experiment [15] the test system is NCI-H460. In words: Growth inhibition of H460 cells by SRB assay. The format is functional, cell-based. To be noted: Homo sapiens. The method, boiled down:
as §1

Experiment [16] deals with A2780. In words: Growth inhibition of A2780 cells by SRB assay in presence of dipyridamole. The class given is functional, cell-based. To be noted: Homo sapiens. An outline of the steps: as §2

As to `Nc1ccn([C@@H]2O[C@H](CO)[C@@H](O)C2(F)F)c(=O)n1` [GEMCITABINE], the half-inhibitory concentration (IC50) amounted to 100 µM in the experiment with CCRF-CEM [1]; 0.014 µM in the experiment with A549 [2]; 20 µM in experiment [3]; 0.103 µM with NCI-H460 [4]; 50 µM with CCRF-CEM [5]; 0.275 µM with SW1573 [6]. Further, the IC50 in experiment [7] was 20 µM; in the experiment on CCRF-CEM [8], 0.13 µM; in experiment [9], 0.013 µM; in experiment [10], 0.21 µM; in the experiment with A2780 [11] it was 0.0015 µM; in the experiment on A549 [12] it was 0.225 µM. The concentration for half-maximal inhibition (IC50) is 1 µM in the experiment on CCRF-CEM [13], 0.016 µM in the experiment with SW1573 [14], 0.01 µM with NCI-H460 [15] and 0.015 µM in the experiment on A2780 [16].

One may read the IC50 as the point on the concentration scale where inhibition reaches its midpoint.

Values taken from ChEMBL document CHEMBL1146216, “Synthesis and biological activity of a gemcitabine phosphoramidate prodrug” (J Med Chem, 2007).
